The values that follow come from ChEMBL document CHEMBL4052630, “Design, synthesis and evaluation of scutellarein-O-acetamidoalkylbenzylamines as potential multifunctional agents for the treatment of Alzheimer's disease” (Eur J Med Chem, 2017).

In data set [1] the target is T1, Acetylcholinesterase (Rattus norvegicus, UniProt P37136).
T1 sequence (P37136 whole entry): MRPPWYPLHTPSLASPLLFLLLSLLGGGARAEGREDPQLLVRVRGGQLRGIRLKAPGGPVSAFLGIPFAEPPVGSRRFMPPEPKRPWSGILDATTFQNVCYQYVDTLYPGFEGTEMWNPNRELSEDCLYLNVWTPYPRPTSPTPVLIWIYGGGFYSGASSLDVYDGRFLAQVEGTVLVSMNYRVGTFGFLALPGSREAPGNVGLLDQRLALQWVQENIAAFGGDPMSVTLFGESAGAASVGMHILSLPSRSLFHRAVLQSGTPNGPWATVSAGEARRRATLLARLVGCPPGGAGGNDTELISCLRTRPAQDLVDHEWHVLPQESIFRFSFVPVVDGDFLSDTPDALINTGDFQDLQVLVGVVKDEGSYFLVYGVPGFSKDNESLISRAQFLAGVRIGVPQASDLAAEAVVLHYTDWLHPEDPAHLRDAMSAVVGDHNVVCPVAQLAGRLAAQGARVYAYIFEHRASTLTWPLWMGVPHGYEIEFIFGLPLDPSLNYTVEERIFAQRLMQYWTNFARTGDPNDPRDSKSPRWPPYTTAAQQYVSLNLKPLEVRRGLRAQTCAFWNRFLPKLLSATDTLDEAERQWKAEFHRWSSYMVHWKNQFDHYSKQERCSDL
Description: Inhibition of rat cortex homogenate AChE using acetylthiocholine iodide as substrate after 15 mins in presence of BuChE inhibitor iso-OMPA by Ellman's method. On the technique in general: In Ellman's method for cholinesterases, released thiocholine reacts with DTNB.

Data set [2] is described as follows: Inhibition of rat serum BuChE using butyrylthiocholine iodide as substrate after 15 mins by Ellman's method. The data set is classed as ADME.
A short description of data set [3]: Antioxidant activity assessed as trolox equivalents of AAPH radical scavenging activity at 1 to 10 uM preincubated for 15 mins followed by AAPH addition measured every 60 sec for 90 mins by ORAC-FL assay. The data set is classed as functional. A digest of the protocol:
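ORAC-FL in 75 mM phosphate buffer pH 7.4. Compound at 1–10 µM with fluorescein (150 nM final), pre-incubated 15 min at 37 °C, then AAPH added (12 mM final). Fluorescence read every minute for 90 min, ex 485/em 535 nm. Curves normalised to the FL+AAPH blank. Trolox standard 1–8 µM. Duplicates, ≥3 independent assays. Results given as µM Trolox equivalent per µM compound.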

Data set [4] addresses T2, Acetylcholinesterase (Homo sapiens, UniProt P22303). The data set can be described thus: Inhibition of human erythrocyte AChE using acetylthiocholine iodide as substrate after 15 mins by Ellman's method.
Data set [5] in a line: Metal chelating activity assessed as compound-Zn2+ complex formation by measuring shift in maximum absorption wavelength at 37.5 uM after 30 mins by UV-vis spectrophotometric method. The method in brief:
(§1)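 UV absorption scanned from 200 to 600 nm after 30 min at room temperature in methanol. Compound and each metal salt (CuCl2, ZnCl2, AlCl3, FeSO4) were at 37.5 µM final. Spectra compared with and without metal.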

The nature of data set [6]: Metal chelating activity assessed as compound-Fe2+ complex formation by measuring shift in maximum absorption wavelength at 37.5 uM after 30 mins by UV-vis spectrophotometric method. The method in brief: as §1
Data set [7] in a line: Metal chelating activity assessed as disaggregation of Cu2+ induced amyloid beta (1 to 42) fibrils at 25 uM treated for 24 hrs post Cu2+ treatment for 24 hrs by ThT-based fluorometric method relative to control. A digest of the protocol: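 Fibrils preformed from Aβ1-42 (25 µM) plus Cu2+ (25 µM) in 20 mM HEPES pH 6.6, 150 mM NaCl, 24 h at 37 °C. Compound (25 µM) then added for another 24 h at 37 °C. Thioflavin T (5 µM, glycine-NaOH pH 8.5) fluorescence read at ex 446/em 490 nm. Triplicate.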

For a further data set, the system named is PC-12. Description: Neuroprotective activity against H2O2 induced cell injury in rat PC12 cells assessed as cell viability at 1 uM preincubated for 24 hrs followed by incubation with H2O2 for 2 hrs measured after 24 hrs by MTT assay (reference value: 43.9%). The following applies: read-out: Activity. The data set is classed as functional. A digest of the protocol: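 PC12 cells in phenol-red-free DMEM with 10% FCS, plated at 10^5 cells/well. Cells preincubated 24 h with compound (1.0 or 10.0 µM; dissolved in 2% DMSO, diluted in PBS), then exposed to H2O2 100 µM for 2 h. Medium replaced; viability assessed 24 h later by MTT (4 h, 37 °C), lysis in DMF/SDS, A590.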
Background: Tetrazolium dyes change colour on reduction, which living cells bring about.

Data set [8] concerns Mus musculus. Description: Reversal of scopolamine-induced memory impairment in Kunming mouse assessed as step-down latency time at 7.33 mg/kg, po administered 60 mins prior to training trial followed by scopolamine challenge at 30 mins post dose measured 24 hrs after training trial by passive avoidance test. The data set is classed as functional. A digest of the protocol:
(§2)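 Kunming mice, 18–22 g, six weeks old, either sex; 10 per group. Oral dosing 1 h before training (test compound 3.67, 7.33, 22 mg/kg; donepezil 5.0 mg/kg), scopolamine 3 mg/kg i.p. 30 min later. Training: 0.5 mA, 2 s foot shock on stepping off the block. Step-down latency measured 24 h later. Mean ± SEM.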

For data set [9], the system named is Mus musculus. The data set can be described thus: Reversal of scopolamine-induced memory impairment in Kunming mouse assessed as step-down latency time at 22 mg/kg, po administered 60 mins prior to training trial followed by scopolamine challenge at 30 mins post dose measured 24 hrs after training trial by passive avoidance test. The data set is classed as functional. A digest of the protocol:
as §2

Data set [10] has as its target T2, Acetylcholinesterase. Description: Inhibition of human erythrocyte AChE induced amyloid beta (1 to 40) aggregation after 24 hrs by ThT-based fluorometric method. A digest of the protocol: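 HFIP-pretreated Aβ1-40 (230 µM final) co-incubated 24 h at room temperature with human AChE (2.3 µM; Aβ/AChE 100:1) ± compound in sodium phosphate buffer pH 8.0. Then 5 µM thioflavin T in glycine-NaOH pH 8.5 was added and read at ex 446/em 490 nm. Triplicate. % inhibition calculated from fluorescence with/without inhibitor, each minus its blank (Aβ alone, AChE alone, Aβ+inhibitor).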

The test system of data set [11] is Mus musculus. Description: Reversal of scopolamine-induced memory impairment in po dosed Kunming mouse assessed as increase in step-down latency time administered 60 mins prior to training trial followed by scopolamine challenge at 30 mins post dose measured 24 hrs after training trial by passive avoidance test. The data set is classed as functional, organism-based. A digest of the protocol:
as §2

The nature of data set [12]: Solubility of the compound in DMEM in presence of 10% FBS. The data set is classed as physicochemical.

Each structure is given as a SMILES string. pIC50: −log10 of the molar value. The source made the active and inactive calls. The rule behind the calls is not given here.

T2 sequence (P22303 whole entry): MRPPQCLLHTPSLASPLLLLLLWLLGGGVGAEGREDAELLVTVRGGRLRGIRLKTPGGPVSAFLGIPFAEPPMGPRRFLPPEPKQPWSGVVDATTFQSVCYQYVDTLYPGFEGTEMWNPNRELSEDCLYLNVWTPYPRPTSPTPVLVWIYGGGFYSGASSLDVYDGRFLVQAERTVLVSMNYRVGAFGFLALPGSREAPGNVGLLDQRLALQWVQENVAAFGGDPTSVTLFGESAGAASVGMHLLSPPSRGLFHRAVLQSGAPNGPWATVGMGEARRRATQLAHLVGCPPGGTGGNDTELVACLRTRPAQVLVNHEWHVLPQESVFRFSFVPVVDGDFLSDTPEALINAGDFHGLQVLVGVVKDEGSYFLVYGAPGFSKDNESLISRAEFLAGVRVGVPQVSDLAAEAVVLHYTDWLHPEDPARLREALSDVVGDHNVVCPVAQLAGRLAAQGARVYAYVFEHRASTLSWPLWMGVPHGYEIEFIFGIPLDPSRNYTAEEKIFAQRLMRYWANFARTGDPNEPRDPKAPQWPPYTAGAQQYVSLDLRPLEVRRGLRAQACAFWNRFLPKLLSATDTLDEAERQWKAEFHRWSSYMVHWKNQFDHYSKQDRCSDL

In the case of `CCN(CCCCNC(=O)COc1ccc(-c2cc(=O)c3c(O)c(OC)c(OC)cc3o2)cc1)Cc1ccccc1OC`, the pIC50 at Acetylcholinesterase [1] is 7.29; in data set [2], below 3.30; against Acetylcholinesterase [4] it was 7.41. Besides, the Activity in [3] is 1.13 equiv; in [7], 66.3%; with Mus musculus [11], “Dose-dependent effect”. In addition, the outcome in [5] and in [6] was inactive. Further, the viability at 1 µM in the data set with PC-12 is 67.6%. The Time in the data set on Mus musculus [8] turned out to be 194.3 s; in the data set on Mus musculus [9], 176.4 s. Further, at Acetylcholinesterase [10], the inhibition entry was “Dose-dependent effect”. The solubility result in data set [12] was “Insoluble”.

For orientation: pIC50 means the negative decadic logarithm of the IC50, by convention in mol/L.
